Values belong to the compound of their own block, whether it stands above or below them.
How the values were obtained:
Enterovirus [1] = assay: In vitro inhibitory concentration against human enterovirus EV71-4643 strain; type: functional, organism-based, Enterovirus A71
Procedure, shortened: (§1)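 CPE-inhibition (neutralization) assay on RD cells seeded at 3 × 10⁵ cells/mL in DMEM/10% FBS and grown 24-30 h to about 90% confluency. Virus (100 TCID50) was mixed with graded compound concentrations and adsorbed 1 h at 37 °C. Cells were overlaid with DMEM, 5% FBS and 2% DMSO, incubated 64 h at 37 °C, then glutaraldehyde-fixed and crystal violet-stained, with A570 read-out. IC50 is 50% CPE reduction versus virus control. Triplicate, at least twice.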

Enterovirus [2] = assay: In vitro inhibitory concentration against human enterovirus EV71-2231 strain; type: functional, organism-based, Enterovirus A71; procedure, shortened: as §1
[3] = Cytotoxicity against human rhabdomyosarcoma cells; type: cell-based
Procedure, shortened: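 RD (rhabdomyosarcoma) cells were exposed to test compounds at various concentrations for 96 h at 37 °C. Viable cells were counted by trypan blue staining. CC50 is the concentration that reduces viability to 50% of the untreated control culture. Triplicate, run at least twice.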

Enterovirus [4] = assay: Ratio of CC50 to that of IC50 against human enterovirus EV71-4643 strain; type: functional, Enterovirus A71
Enterovirus [5] = assay: Ratio of CC50 to that of IC50 against human enterovirus EV71-2231 strain; type: functional, Enterovirus A71
Coxsackievirus [6] = assay: Inhibitory concentration against Coxsackievirus B2; type: functional, organism-based, Viruses; procedure, shortened: as §1
Enterovirus [7] = assay: Inhibitory concentration against human enterovirus EV71 (BrCr) genotype A; type: functional, organism-based, Viruses; procedure, shortened: as §1
Coxsackievirus [8] = assay: Inhibitory concentration against Coxsackievirus A9; type: functional, organism-based, Viruses; procedure, shortened: as §1
Enterovirus [9] = assay: Inhibitory concentration against human enterovirus EV71 (1743) genotype B; type: functional, organism-based, Viruses; procedure, shortened: as §1
Enterovirus [10] = assay: Inhibitory concentration against human enterovirus EV71 (2231) genotype C; type: functional, organism-based, Viruses; procedure, shortened: as §1
Enterovirus [11] = assay: Inhibitory concentration against human enterovirus EV68; type: functional, organism-based, Viruses
Coxsackievirus [12] = assay: Inhibitory concentration against Coxsackievirus B6; type: functional, organism-based, Viruses; procedure, shortened: as §1
rhinovirus A2 = assay: Inhibitory concentration against Human rhinovirus 2; type: functional, organism-based, human rhinovirus type 2; conditions: Rhinovirus A; procedure, shortened: as §1
[13] = Inhibitory concentration against Human rhinovirus 14; type: functional, human rhinovirus type 14; procedure, shortened: as §1
Coxsackievirus [14] = assay: Inhibitory concentration against Coxsackievirus B4; type: functional, organism-based, Viruses; procedure, shortened: as §1
Coxsackievirus [15] = assay: Inhibitory concentration against Coxsackievirus A16; type: functional, organism-based, Viruses; procedure, shortened: as §1
[16] = Inhibitory concentration against Echovirus 9; type: functional, Viruses; procedure, shortened: as §1
Coxsackievirus [17] = assay: Inhibitory concentration against Coxsackievirus B5; type: functional, organism-based, Viruses; procedure, shortened: as §1
Coxsackievirus [18] = assay: Inhibitory concentration against Coxsackievirus B1; type: functional, organism-based, Viruses; procedure, shortened: as §1
Coxsackievirus [19] = assay: Inhibitory concentration against Coxsackievirus A10; type: functional, organism-based, Viruses; procedure, shortened: as §1
Enterovirus [20] = assay: Inhibitory concentration against human enterovirus EV71 (4643) genotype C; type: functional, organism-based, Viruses; procedure, shortened: as §1
Coxsackievirus [21] = assay: Inhibitory concentration against Coxsackievirus A24; type: functional, organism-based, Viruses; procedure, shortened: as §1
Coxsackievirus [22] = assay: Inhibitory concentration against Coxsackievirus B3; type: functional, organism-based, Viruses; procedure, shortened: as §1
Enterovirus [23] = assay: Inhibitory concentration against human enterovirus EV71 (2086) genotype C; type: functional, organism-based, Viruses; procedure, shortened: as §1
[24] = Inhibitory concentration against Echovirus 29; type: functional, Viruses; procedure, shortened: as §1

Compound: O=C1N(Cc2cccc(COc3ccc(-c4ccc(Cl)cc4)cc3)c2)CCN1c1ccncc1
IC50 (Enterovirus [1]): 160 nM
IC50 (Enterovirus [2]): 1170 nM
CC50 [3]: > 6.25 µM

Compound: O=C1N(Cc2cccc(COc3ccc(-c4ccc(Cl)cc4)cc3)n2)CCN1c1ccncc1
IC50 (Enterovirus [1]): > 25000 nM
IC50 (Enterovirus [2]): > 25000 nM
CC50 [3]: > 25 µM

Compound: O=C1N(CCN(CCOc2ccc(-c3ccc(Cl)cc3)cc2)Cc2ccc(Cl)cc2)CCN1c1ccncc1
IC50 (Enterovirus [1]): > 25000 nM
IC50 (Enterovirus [2]): > 25000 nM
CC50 [3]: > 25 µM

Compound: Cc1ccc(CN(CCOc2ccc(-c3ccc(Cl)cc3)cc2)CCN2CCN(c3ccncc3)C2=O)cc1
IC50 (Enterovirus [1]): > 12500 nM
IC50 (Enterovirus [2]): > 12500 nM
CC50 [3]: > 12.5 µM

Compound: CC(CCOc1ccc(-c2nnn(C)n2)cc1)CCN1CCN(c2ccncc2)C1=O (stereo not drawn)
IC50 (Enterovirus [1]): 2.8 nM
IC50 (Enterovirus [2]): 43 nM
CC50 [3]: > 25 µM
Selectivity index (Enterovirus [4]): >8928
Selectivity index (Enterovirus [5]): >581

Compound: O=C1N(CCC2(CCOc3ccc(-c4ccc(Cl)cc4)cc3)CCCCC2)CCN1c1ccncc1
IC50 (Enterovirus [1]): > 25000 nM
IC50 (Enterovirus [2]): > 25000 nM
CC50 [3]: > 25 µM

Compound: O=C1N(Cc2ccccc2COc2ccc(-c3ccc(Cl)cc3)cc2)CCN1c1ccncc1
IC50 (Enterovirus [1]): > 1250 nM
IC50 (Enterovirus [2]): > 1250 nM
CC50 [3]: > 1.25 µM

Compound: CCn1nnc(-c2ccc(OCCC(C)CCN3CCN(c4ccncc4)C3=O)cc2)n1 (stereo not drawn)
IC50 (Coxsackievirus [6]): > 25 µM
IC50 (Enterovirus [7]): 15 nM
IC50 (Coxsackievirus [8]): > 25000 nM
IC50 (Enterovirus [9]): 18 nM
IC50 (Enterovirus [10]): 14 nM
IC50 (Enterovirus [11]): 2870 nM
IC50 (Enterovirus [1]): 0.9 nM
IC50 (Coxsackievirus [12]): > 25 µM
IC50 (rhinovirus A2): 1450 nM
IC50 [13]: 0.85 µM
IC50 (Coxsackievirus [14]): 2740 nM
IC50 (Coxsackievirus [15]): 130 nM
IC50 [16]: 280 nM
IC50 (Coxsackievirus [17]): 10.4 µM
IC50 (Enterovirus [2]): 14 nM
IC50 (Coxsackievirus [18]): 35 nM
CC50 [3]: > 12.5 µM
IC50 (Coxsackievirus [19]): 240 nM
IC50 (Enterovirus [20]): 0.9 nM
IC50 (Coxsackievirus [21]): 140 nM
IC50 (Coxsackievirus [22]): > 25 µM
Selectivity index (Enterovirus [4]): >13888
IC50 (Enterovirus [23]): 3 nM
Selectivity index (Enterovirus [5]): >892
IC50 [24]: 3230 nM

Compound: O=C1N(Cc2ccc(COc3ccc(-c4ccc(Cl)cc4)cc3)cc2)CCN1c1ccncc1
IC50 (Enterovirus [1]): > 1250 nM
IC50 (Enterovirus [2]): > 1250 nM
CC50 [3]: > 1.25 µM

Compound: CC(CCOc1ccc(-c2noc(C(F)(F)F)n2)cc1)CCN1CCN(c2ccncc2)C1=O (stereo not drawn)
IC50 (Enterovirus [1]): 1.4 nM
IC50 (Enterovirus [2]): 24 nM
CC50 [3]: > 25 µM
Selectivity index (Enterovirus [4]): >17857
Selectivity index (Enterovirus [5]): >1041

Now from value to compound, other results behind:

IC50 (Enterovirus [1]): 960 nM
IC50 (Enterovirus [2]): > 25000 nM
Compound: CCCC(CCOc1ccc(-c2ccc(Cl)cc2)cc1)CCN1CCN(c2ccncc2)C1=O (stereo not drawn)
CC50 [3]: > 25 µM

IC50 (Enterovirus [1]): 830 nM
IC50 (Enterovirus [2]): 7300 nM
Compound: O=C1N(CCOCCOc2ccc(-c3ccc(Cl)cc3)cc2)CCN1c1ccncc1
CC50 [3]: 25 µM

IC50 (Enterovirus [1]): 94 nM
IC50 (Enterovirus [2]): 720 nM
Compound: CC(C)(CCCOc1ccc(-c2ccc(Cl)cc2)cc1)CN1CCN(c2ccncc2)C1=O
CC50 [3]: 20 µM

IC50 (Enterovirus [1]): 15 nM
IC50 (Enterovirus [2]): 57 nM
Compound: CC(CCCN1CCN(c2ccncc2)C1=O)COc1ccc(-c2ccc(Cl)cc2)cc1 (stereo not drawn)
CC50 [3]: > 25 µM

IC50 (Enterovirus [1]): 41 nM
IC50 (Enterovirus [2]): 140 nM
Compound: CC(C)(CCOc1ccc(-c2ccc(Cl)cc2)cc1)CCN1CCN(c2ccncc2)C1=O
CC50 [3]: > 25 µM

IC50 (Enterovirus [1]): 740 nM
IC50 (Enterovirus [2]): 2540 nM
Compound: O=C1N(CCC(CCOc2ccc(-c3ccc(Cl)cc3)cc2)C(F)(F)F)CCN1c1ccncc1 (stereo not drawn)
CC50 [3]: > 12.5 µM

IC50 (Coxsackievirus [6]): > 12.5 µM
IC50 (Enterovirus [7]): 69 nM
IC50 (Coxsackievirus [8]): 33 nM
IC50 (Enterovirus [9]): 16 nM
IC50 (Enterovirus [10]): 38 nM
IC50 (Enterovirus [11]): 2680 nM
IC50 (Enterovirus [1]): 9.3 nM
IC50 (Coxsackievirus [12]): > 12.5 µM
IC50 (rhinovirus A2): > 12500 nM
IC50 [13]: 7.91 µM
IC50 (Coxsackievirus [14]): 1240 nM
IC50 (Coxsackievirus [15]): 900 nM
IC50 [16]: 2630 nM
IC50 (Coxsackievirus [17]): 1.32 µM
IC50 (Enterovirus [2]): 38 nM
IC50 (Coxsackievirus [18]): 2890 nM
IC50 (Coxsackievirus [19]): 1710 nM
IC50 (Enterovirus [20]): 9.3 nM
IC50 (Coxsackievirus [21]): 250 nM
IC50 (Coxsackievirus [22]): > 12.5 µM
IC50 [24]: 40 nM
Compound: CC(CCOc1ccc(-c2ccc(Cl)cc2)cc1)CCN1CCN(c2ccncc2)C1=O (stereo not drawn)
CC50 [3]: > 25 µM
Selectivity index (Enterovirus [4]): >2688
Selectivity index (Enterovirus [5]): >657

From ChEMBL document CHEMBL1139509, “Design, synthesis, and antipicornavirus activity of 1-[5-(4-arylphenoxy)alkyl]-3-pyridin-4-ylimidazolidin-2-one derivatives” (J Med Chem, 2005)
